Experimental data: article PMC3433230 (Journal of biomolecular screening, 2009)
pEC50: −log10 of the molar value.

How the values were obtained:
[1] = test system: RBL-2H3 cells; assay: Live cell microscopy of RBL-2H3 cells; type: cell-based, Rat; details: 10 μM; for cell shape changes in response to ligand-mediated activation: 1 μg/ml DNP/BSA, IgE primed cells
[2] = test system: RBL-2H3 cells; assay: β-Hexosaminidase secretion measurements in RBL-2H3 cells; type: cell-based, Rat
Method in brief: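 RBL-2H3 cells are primed overnight with IgE, washed and incubated 1 h with test compound in Tyrode's buffer. Supernatant is sampled for spontaneous β-hexosaminidase release. Cells are then activated with DNP/BSA (0.1 μg/ml) for 30 min at 37°C. Release is expressed as percent of total enzyme from Triton X-100-lysed cells.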

[3] = test system: NIH 3T3 fibroblasts; details: NIH 3T3 fibroblasts ref 30; cited from earlier work
[4] = test system: Cdc42wt, Rac1wt, Rac1Q61L, Rab2 wt, Rab7wt, and H-Ras wt (GST-GTPases); assay: Multiplexed primary screen, flow cytometry bead-based BODIPY-FL-GTP binding; details: 10 μM compound, 100 nM BODIPY-FL-GTP, 1 mM EDTA
Method in brief: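 Each GST-GTPase (1 μM) is loaded overnight at 4°C onto its own red-intensity GSH-bead set. Beads are washed in NP-HPSE with 0.1% BSA and 1 mM DTT, then pooled, about 2000 beads per GTPase per well. Test compound is added at 10 μM (1% DMSO), with BODIPY-FL-GTP from a 200 nM stock. Plates rotate 40–45 min at 4°C and are read by HyperCyt flow cytometry. FL8 identifies bead sets; median FL1 (530 nm) gives binding. Hits exceed 20% change from baseline. Controls are DMSO and 0.5 mM unlabelled GTP.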

[5] = test system: H-Ras and Rab proteins; assay: Dose response of BODIPY-FL-GTP binding, 1 mM EDTA; details: 10^−4 M compound
Method in brief: (§1)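 GST-GTPases are coupled overnight at 4°C to colour-coded GSH-beads at 1 μM each. Beads are run as a multiplex (Rab7 wt, Rab2 wt, H-Ras wt, H-RasG12V, Cdc42 wt, Cdc42Q61L). […] Buffer contains 1 mM EDTA. Test compound is a 9-point 1:3 series, final 10 nM–100 μM. Binding of 100 nM (final) BODIPY-FL-GTP is read by flow cytometry, in triplicate.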

[6] = test system: Rac1 wt, Rac1Q61L, Rac2 wt, RhoA wt and RhoAL63, Cdc42 wt, Cdc42Q61L and Ral wt; assay: Eight-plex dose response of BODIPY-FL-GTP binding, 1 mM MgCl2; details: 1 mM MgCl2, 100 nM BODIPY-FL-GTP
Method in brief: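 Buffer is NP-HPS with 1 mM MgCl2. Binding of 100 nM BODIPY-FL-GTP is measured by flow cytometry with or without a 9-point 1:3 test-compound series (final 10 nM–100 μM). Each series is run in triplicate.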

[7] = target: Wild-type GST-Cdc42 (Homo sapiens, UniProt P60953); assay: Real-time GTP-binding kinetic assay by flow cytometry
Method in brief: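 GST-Cdc42 wt (4 μM) is bound to GSH-beads overnight at 4°C. Nucleotide is stripped with 10 mM EDTA for 20 min at 30°C, then beads are washed and resuspended in NP-HPS with 1 mM EDTA, 1 mM DTT and 0.1% BSA. Beads are preincubated 2 min with 1% DMSO or 10 μM test compound. Ice-cold BODIPY-FL-GTP (6.5–200 nM) is added, and association is followed 3 min by kinetic-mode flow cytometry (n=4). Bound signal at 3 min versus GTP concentration is curve-fitted.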

[8] = target: T1, Rac1 (Mus musculus, UniProt P63001); assay: Rac activation assay; type: cell-based
Method in brief: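 Swiss 3T3 cells are serum-starved overnight, then treated 20–30 min with 1% DMSO or 10 μM test compound. Some cells are then given 10 ng/ml EGF for 2 min; EGF alone is the positive control.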

[9] = target: GST-Rac1 (Homo sapiens, UniProt P63000); assay: In vitro bead based assay of Rac1 binding to fluorescent GTP; details: 10 μM compound, 100 nM fluorescent GTP
[10] = target: T1, Rac1; assay: G-LISA assay for active Rac in Swiss 3T3 cells; type: cell-based; details: for blocking EGF-stimulated Rac activation: concentrations of 1 μM or less
[11] = test system: RBL-2H3 cells; assay: Rhodamine-phalloidin staining and confocal microscopy of RBL-2H3 cells; type: cell-based, Rat; details: 10 μM, DNP/BSA 1 μg/ml
Method in brief: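 RBL-2H3 cells on coverslips are cultured overnight with or without 10 μM test compound; stimulated cells get 1 μg/ml DNP-BSA for 30 min. Cells are fixed in 3% paraformaldehyde, permeabilised 5 min in 0.1% Triton X-100, blocked 1 h in 1% BSA and stained 1 h with rhodamine-phalloidin, all at room temperature. Confocal x-y and x-z views are collected.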

[12] = test system: Swiss 3T3 cells; assay: Stress fiber formation in EGF treated Swiss 3T3 cells; type: cell-based; details: 10 μM, 30 min pre-treatment, 10 ng/ml EGF
Method in brief: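 Quiescent, serum-starved Swiss 3T3 fibroblasts are treated 30 min with 10 μM test compound or DMSO, then stimulated with 10 ng/ml EGF for 2 min. Cells are imaged for actin stress fibres.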

[13] = target: Cdc42 (Homo sapiens, UniProt P60953); assay: Dose response of BODIPY-FL-GTP binding, 1 mM EDTA
Method in brief: as §1

[14] = 10 μM inhibitor, 6.5–200 nM BODIPY-GTP

Sequence of Wild-type GST-Cdc42 (P60953 whole entry): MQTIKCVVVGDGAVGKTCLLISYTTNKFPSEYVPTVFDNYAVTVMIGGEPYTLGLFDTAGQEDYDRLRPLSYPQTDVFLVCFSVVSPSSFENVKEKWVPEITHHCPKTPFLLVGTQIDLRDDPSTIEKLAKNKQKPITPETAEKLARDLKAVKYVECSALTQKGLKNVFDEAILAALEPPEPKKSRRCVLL
Sequence of Cdc42 (P60953 whole entry): as above

O=c1cc(CN2CCOCC2)occ1OCCCCCSc1ccnc2cc(C(F)(F)F)ccc12 [EHT1864, reference compound]
cell shape changes in response to ligand-mediated activation [1]: failed to inhibit | inhibition of β-hexosaminidase secretion in response to ligand-stimulation ([2]; 10 μM): failed to inhibit | lamellipodia formation following platelet derived growth factor stimulation [3]: blocked

O=C(C#Cc1ccccc1)c1cccc([N+](=O)[O-])c1 [MLS000532223, 1-(3-nitrophenyl)-3-phenyl-2-propyn-1-one]
effect on BODIPY-FL-GTP binding to the tested GTPases, primary screen [4]: inhibitory effect | inhibition of BODIPY-FL-GTP binding [5]: < 20% | effect on BODIPY-FL-GTP binding in the presence of Mg2+ [6]: inhibited the activity of all tested GTPases of the Rho and Ral families | effect on Bmax of GTP-binding [7, 14]: decreased | effect on affinity of GTP to wild type Cdc42 [7, 14]: remained constant | reversibility of activity ([7]; data not shown): not reversible | growth factor induced activation of Rac1 ([8]; 10 μM pretreatment, 10 ng/ml EGF for 2 min): completely inhibited | low level of active Rac1 in serum starved cells ([8]; 10 μM, 30 min pretreatment, no EGF): completely abolished | inhibition of BODIPY-FL-GTP binding to GST-Rac1 [9]: similar | inhibition of EGF stimulated activation of Rac1 ([10]; 3–10 μM, 1 h, then 10 ng/ml EGF 2 min): effectively inhibited | blocking EGF-stimulated Rac activation [10]: Neither compound was effective | cell shape and F-actin after cross-linking of IgE receptors [11]: failed to flatten | formation of stress fibers upon EGF stimulation [12]: completely inhibited | cell shape changes in response to ligand-mediated activation [1]: completely abrogated | morphology of resting cells ([1]; no ligand): no change in morphology | toxicity to cells ([2]; 10 μM): not toxic | spontaneous β-hexosaminidase secretion, absence of ligand stimulation ([2]; 10 μM, 1 h): no β-hexosaminidase secretion | reduction of β-hexosaminidase secretion in ligand-stimulated cells ([2]; 10 μM, DNP/BSA): 50%

NS(=O)(=O)c1ccc(N2N=C(c3ccccc3)CC2c2ccccc2)cc1 (centres unmarked) [MLS000573151, 4-[3,5-di(phenyl)-4,5-dihydropyrazol-1-yl]benzenesulfonamide]
effect on BODIPY-FL-GTP binding to the tested GTPases, primary screen [4]: Cdc42 specific inhibitor | pEC50 [13]: ~5.70 | effect on BODIPY-FL-GTP binding in the presence of Mg2+ [6]: specific for Cdc42

CCN(CC)CCCC(C)Nc1nc(C)cc(Nc2ccc3nc(C)cc(N)c3c2)n1 (centres unmarked) [NSC23766, reference compound]
blocking EGF-stimulated Rac activation [10]: Neither compound was effective | inhibition of EGF stimulated activation of Rac1 ([10]; doses up to 50 μM): more modest inhibition | cell shape changes in response to ligand-mediated activation [1]: failed to inhibit | toxicity to RBL-2H3 cells ([2]; 50 μM): toxic | spontaneous β-hexosaminidase release ([2]; 50 μM (Fig. 7A), 1 h): extensive
